# KLK5 inh: inhibitors of human kallikrein 5 | Q9Y337 | recombinant hK5, fluorogenic AMC substrate cleavage | inhibition, % at 5 µM | hit rate 0.59% among 210,000;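 active = inhibition of 40% or more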
# Target sequence (Q9Y337 67-293 limits assumed): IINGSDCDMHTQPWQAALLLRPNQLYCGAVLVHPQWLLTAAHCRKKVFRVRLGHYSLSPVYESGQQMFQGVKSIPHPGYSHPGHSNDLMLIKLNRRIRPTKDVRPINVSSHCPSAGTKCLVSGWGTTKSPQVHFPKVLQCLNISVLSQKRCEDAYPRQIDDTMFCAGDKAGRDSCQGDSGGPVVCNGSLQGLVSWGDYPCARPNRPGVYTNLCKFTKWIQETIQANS
# FXIIa inh 1536: factor XIIa (human) inhibition; P00748; purified FXIIa, Boc-QGR-AMC fluorogenic substrate, 2 h; inhibition, % at 5 µM; hit rate 0.3% among 220,000; in the data active = inhibition above about 40%
# PGE2 EP2 inh: inhibitors of human EP2 prostaglandin E2 receptor; P43116; C6 glioma cells expressing human EP2, cAMP TR-FRET; cells stimulated with saturating PGE2; inhibition, % at 25 µM; hit rate 0.52% among 260,000; AID 1422;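 active = percent inhibition above 40 after rounding to a whole number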;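 note: rat C6 glioma host cells with rolipram phosphodiesterase inhibitor present; the protocol text gives 20 µM as final concentration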
# Target sequence (P43116 whole entry, looked up): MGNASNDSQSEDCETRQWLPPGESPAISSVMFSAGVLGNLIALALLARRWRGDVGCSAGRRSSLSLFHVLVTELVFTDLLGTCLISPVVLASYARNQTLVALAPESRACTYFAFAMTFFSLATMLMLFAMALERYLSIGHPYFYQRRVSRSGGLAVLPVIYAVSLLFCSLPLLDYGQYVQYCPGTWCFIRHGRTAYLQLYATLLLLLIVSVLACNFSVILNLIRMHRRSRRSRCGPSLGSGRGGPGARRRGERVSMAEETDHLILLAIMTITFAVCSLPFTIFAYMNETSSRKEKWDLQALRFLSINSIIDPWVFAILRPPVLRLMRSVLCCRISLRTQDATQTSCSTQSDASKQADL
# FXIa inh 1536: blocks human coagulation factor XIa protease activity; P03951; purified FXIa, Boc-Glu-Ala-Arg-AMC fluorogenic substrate; inhibition, % at 5 µM; hit rate 0.14% among 220,000;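 active = inhibition of at least 40%; inactive = inhibition below 40%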;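 note: fluorescence of freed AMC excited at 355 nm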
# EP2 mod: modulators of human EP2 prostaglandin E2 receptor; P43116; EP2-expressing cells, cAMP HTRF FRET, PGE2 co-stimulation; induction, % at 25 µM; hit rate 0.83% among 260,000; AID 940;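 active = compounds whose cAMP rise, as percent of the full-agonist control response, exceeds 60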;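 note: rat C6 glioma line stably carrying human EP2 under a CMV promoter; the protocol text gives 20 µM as final concentration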
# Thrombin inh: blocks human thrombin protease activity; inhibition, % at 5 µM; P00734; alpha-thrombin, Boc-VPR-AMC fluorogenic substrate cleavage; hit rate 0.26% among 220,000; AID 1046;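 active = inhibition at or above 40%; inactive = inhibition below 40%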
#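 Test system: human alpha-thrombin; medium: pH 7.5 Tris-saline with Tween 20; times: reaction at room temperature; signal: AMC fluorescence at 355 nm excitation and 460 nm emission; also added: Boc-VPR-AMC substrate, 15 µM final; dosing: one concentration per compound, 5 µM, with 0.2% DMSO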
# Numbers stand for hits; 0 = inactive; - = no result shown. Shown are actives, neighbours in structure and some others; about 2.1% of the full set was active somewhere.
SMILES,KLK5 inh,FXIIa inh 1536,PGE2 EP2 inh,FXIa inh 1536,EP2 mod,Thrombin inh
CCOc1ccc(NC(=S)N(CCCO)Cc2cc3cccc(C)c3[nH]c2=O)cc1,-,-,0,-,0,-
C/C(=N\OC(=O)NC(C)C)c1sc(-c2ccc(Cl)cc2)nc1C,58,0,0,0,0,0
CN(c1ncc(C(F)(F)F)cc1Cl)N1C(=O)c2cccc([N+](=O)[O-])c2C1=O,47,0,0,0,0,0
COCCn1nnnc1C(c1cc2cc(OC)ccc2[nH]c1=O)N1CCN(Cc2ccccc2)CC1 (stereo not given),-,-,0,-,0,-
Cc1cccc(Nc2cc(=O)[nH]c(=O)[nH]2)c1C,0,45,0,0,0,0
Cc1ccc(C)c(NC(=S)NCCc2c[nH]c3ccccc23)c1,42,0,0,0,0,0
CCOCC(=O)Nc1nc2c(s1)C(=O)CC(C)(C)C2,0,0,0,0,0,0
O=C(N1CCN(c2ccccn2)CC1)C(Cl)(Cl)Cl,0,0,0,0,0,0
CC1=NN(C(=O)COc2cc(C)ccc2C(C)C)C(O)(c2ccccc2)C1 (stereo not given),0,0,0,0,61,0
CC(=O)Nc1nonc1NC(=O)CSc1ccccn1,0,70,0,0,0,0
COc1cccc(/C=N/NC(=O)c2ccc(-c3ccccc3)cc2)c1O,0,0,0,0,0,0
CCc1cc(NCC2CC2)n2nc3nc(C)cc(C)c3c2n1,-,-,-,-,0,-
O=[N+]([O-])c1cccc(/C=C/c2nc3ccc([N+](=O)[O-])cc3[nH]2)c1,0,0,44,0,0,0
COc1ccc(NC(=O)Cn2nc(C)n3c(cc4sccc43)c2=O)cc1,-,-,-,-,0,-
Cc1cc(NC(=O)c2ccc([N+](=O)[O-])o2)ccc1NC(=O)c1ccco1,0,0,64,0,0,0
C=CCn1c(SCc2ccc(OC)cc2)nnc1-c1cccnc1,49.6,0,0,0,0,0
CN1CCN(c2oc(-c3ccco3)nc2S(=O)(=O)c2ccccc2)CC1,0,0,0,0,0,0
Cc1sc(NC(=O)CSc2nnnn2C2CCCC2)c(C#N)c1C,0,44.0,0,0,0,0
COC(=O)C1=CC(C(=O)c2cccs2)=NN(c2ccc(OC)cc2)C1C(=O)OC (stereo not given),0,0,0,0,63,0
O=C(COC(=O)C1CC(=O)N(Cc2ccco2)C1)c1ccc(OC(=O)c2ccco2)cc1 (stereo not given),0,41,0,0,0,0
CC(=O)NC(c1ccc(F)cc1)c1cccnc1 (stereo not given),49,0,0,0,0,0
CC(=O)Nc1ccc(NC(=O)CSc2nc(C3CCCCC3)nc3ccccc23)cc1,-,-,0,-,0,-
COc1ccc(-n2c(SCC(=O)Nc3cc(C)on3)nc3c(c2=O)SCC3)cc1,101.8,0,0,0,0,0
CCCC(c1nnnn1C(C)(C)C)N(Cc1ccc(C)cc1)Cc1cc2cc(C)ccc2[nH]c1=O (stereo not given),-,-,0,-,0,-
CC1CCN(C(=O)Cn2c(SCC(N)=O)nc3ccccc32)CC1,-,-,0,-,0,-
SMILES,KLK5 inh,FXIIa inh 1536,PGE2 EP2 inh,FXIa inh 1536,EP2 mod,Thrombin inh
Cc1c(C(=O)Nc2ccccc2F)oc2ccccc12,-,-,0,-,0,-
COC(=O)[C@H]1CN(C(=O)c2ccc(C)[nH]c2=O)C[C@@H]1c1ccc(F)cc1,-,-,-,-,0,-
CCOc1cc(C(=O)NC)cc(OCC)c1OCC,43.8,0,0,0,0,0
CC(C)c1ccc(NC(=O)c2ccc(Br)o2)cc1,0,49.9,0,0,0,0
CCn1c(C)nc2cc(C(=O)n3cc(C(=O)c4ccccc4O)cn3)ccc21,0,0,0,0,0,0
CCc1cc2ccccc2nc1SCC(=O)Nc1ccccc1Cl,-,-,0,-,69.0,-
Cc1ccccc1Oc1ncnc2oc(-c3ccccc3)cc12,59,0,0,0,0,0
CCn1c(SCC(=O)Nc2sc(C)c(C)c2C#N)nc2sc3c(c2c1=O)CCC3,-,-,0,-,69.3,-
Cc1ccc(C)c(NC(=O)/C(C#N)=C/c2cn(CC(=O)NCc3ccco3)c3ccccc23)c1,45.8,0,0,0,0,0
COc1cc(/C=C2\NC(=S)N(C)C2=O)ccc1O,0,-,0,0,0,0
CCCc1nc(OCC(=O)c2ccc(Cl)cc2)c(C#N)c2c1COC(C)(C)C2,-,-,0,-,0,-
O=C(Nc1ccc(-c2noc(-c3cccs3)n2)cc1)c1cccnc1,0,0,69,0,0,0
COC(=O)CSc1nnc(-c2ccco2)n1-c1cccc(OC)c1,-,-,0,-,0,-
COc1ccc(N2CCN(c3ncnc4c3[nH]c3ccccc34)CC2)cc1,0,0,54.2,0,0,0
O=[N+]([O-])c1nn(-c2ccc(Cl)cc2)n(O)c1=NCc1cccnc1,0,0,0,0,0,0
C=CCNC(=O)C(Cc1c[nH]c2ccccc12)NC(=O)Nc1ccccc1 (stereo not given),-,-,0,-,0,-
O=C1CCCC2=C1C(O)(C(F)(F)F)C(=O)N2Cc1ccccc1 (stereo not given),0,0,0,0,0,0
COc1ccc2cc(C(c3nnnn3Cc3ccc(F)cc3)N(C)C3CCCCC3)c(=O)[nH]c2c1 (stereo not given),-,-,0,-,0,-
CC(C)(C)C(=O)CSc1ncnc2c1cnn2-c1ccccc1,0,0,0,42.6,0,0
Cc1cc2c(cc3c(=O)n(CC(=O)NCCc4ccccc4Cl)nc(C)n32)o1,-,-,0,-,0,-
COc1ccc(/C=C2\CCCC3C2=NN(C(=O)COC(=O)CNC(=O)c2ccccc2)C3c2ccc(OC)cc2)cc1 (stereo not given),47.0,0,0,0,0,0
O=C(O)c1ccc(N/N=C/c2cn(Cc3ccccc3F)c3ccccc23)cc1,0,0,0,0,87,0
Cc1cc2ccc(OC(=O)c3ccc(N=C(N)N)cc3)cc2oc1=O,-,-,116,-,0,-
O=C(CN1C(=O)c2cccc3cccc1c23)Nc1ccc(Cl)c(Cl)c1,-,-,0,-,0,-
Cc1cc2c(s1)c1cnn(CC(=O)NC(C)(C)C)c(=O)c1n2C,-,-,-,-,0,-
SMILES,KLK5 inh,FXIIa inh 1536,PGE2 EP2 inh,FXIa inh 1536,EP2 mod,Thrombin inh
Cc1cc(C)c(C)c(S(=O)(=O)Nc2ccccc2C(=O)NCCCn2ccnc2)c1C,0,0,0,0,0,0
CCn1c2cc(C)oc2c2cnn(Cc3ccccc3C(F)(F)F)c(=O)c21,-,-,-,-,81,-
CCc1cccc2c(CC(=O)Nc3ccc4c(c3)CC(C)N4C(C)=O)c(C)[nH]c12 (stereo not given),-,-,0,-,0,-
Cc1nc(NCCc2ccc(F)cc2)c(C#N)c(C)c1[N+](=O)[O-],0,0,0,0,0,0
Nn1c(C2CCCCC2)nc2ccccc2c1=O,0,61.5,0,58.4,0,0
CCOC(=O)c1cccc(NC(=O)CSc2nnc(-c3ccoc3C)n2CCOC)c1,0,47.6,0,0,0,0
CC(C)(C)C(=O)[C@H]([C@@H](c1ccccc1)N1CCOCC1)N1CCOCC1,-,-,49,-,0,-
CCC(c1nnnn1C(C)(C)CC)N1CCN(c2cccc(C)c2C)CC1 (stereo not given),-,-,0,-,0,-

# Assay outcomes as filed in PubChem BioAssay.
